A selection: hits, their analogues and other compounds. The true share with any hit is near 2.5%.
TbMetRS inhib: T. brucei MetRS inhibitors, primary screen, biochemical, luminescence | methionyl-tRNA synthetase (Trypanosoma brucei brucei) | purified T. brucei MetRS, ATP depletion, Kinase-Glo luminescence | inhibition, % at 11.9 µM | 0.4% of 360,000 active;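 active = inhibition above a per-plate cutoff of the control wells' mean inhibition plus 3 SD, cut at about 5.5% in these data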;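 note: 0% = DMSO wells median and 100% = median of wells with control inhibitor compound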
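System: purified T. brucei MetRS enzyme / Detection: Kinase-Glo luciferase luminescence reporting remaining unconsumed ATP / Medium: HEPES buffer with MgCl2, KCl, DTT, spermine, BSA, pyrophosphatase / Replication: singlicate, one well per compound / Evaluation: percent inhibition relative to median high and low control wells / Schedule: 2 h aminoacylation at 25 °C after 15 min preincubation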
A1 inh: caspase 3/7 activation in MEF A1-2A-BIM cells, primary screen, A1 inhibitor project, cell-based, luminescence, HTS | AID 2462, 2010 | Caspase-Glo 3/7 luminescence, 3 h; percent of clofoctol response, vehicle zero | 0.066% of 330,000 active | caspase activation, % (no concentration beside the values);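 active = over half of replicate activation scores above 10%, or exactly half above 10 with the replicate mean above 10; inconclusive = replicate mean below 10 yet half the replicates above 10; inactive = over half of replicates below 10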
MC4R ag barr: MC4R agonists recruiting beta-arrestin, primary screen, cell-based, luminescence, agonist arm of biased-ligand search | Melanocortin receptor 4 (Homo sapiens), P32245 | U2OS MC4R beta-arrestin complementation; percent of melanotan II response, DMSO zero | activation, % at 8.9 µM | 0.98% of 360,000 active | AID 540308, 2011;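 active = activation above a per-plate cutoff, the mean activation of sample wells on that plate plus 3 SD, cut at about 8% in these data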
Target sequence (P32245 whole entry, looked up): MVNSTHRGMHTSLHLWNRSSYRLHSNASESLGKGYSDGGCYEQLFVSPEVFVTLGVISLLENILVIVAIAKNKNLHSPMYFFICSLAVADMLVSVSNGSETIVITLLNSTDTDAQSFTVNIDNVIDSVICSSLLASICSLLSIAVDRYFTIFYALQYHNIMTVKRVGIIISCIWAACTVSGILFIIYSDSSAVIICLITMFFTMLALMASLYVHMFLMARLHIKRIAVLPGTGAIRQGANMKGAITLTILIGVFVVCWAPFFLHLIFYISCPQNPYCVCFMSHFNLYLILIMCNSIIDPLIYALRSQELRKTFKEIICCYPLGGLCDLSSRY
NALP1 inh: NALP1 inflammasome inhibitors in reconstituted yeast, colorimetric, S. cerevisiae, triplicate retest; S. cerevisiae NALP1/ASC/caspase-1 growth, X-gal OD620, 72 h; inhibition, % at 10 µM; 0.61% of 280,000 active; in the data active = inhibition mostly above about 24%, no sharp cut-off; inactive = mostly below about 32%
MC4R antagonist: MC4R antagonists of cAMP signaling, primary screen, cell-based, TR-FRET, antagonist arm of biased-ligand search | inhibition, % at 6.5 µM | Melanocortin receptor 4 (Homo sapiens), P32245 | 0.48% of 360,000 active | MC4R-expressing cells, MTII-stimulated cAMP, LANCE TR-FRET;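 active = inhibition above its plate's cutoff, the mean of tested wells on that plate plus 3 SD, cut at about 29% in these data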;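 note: 0% = Melanotan II alone and 100% = Melanotan II plus saturating MCL0020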
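Material – human MC4R-expressing U2OS cells · Repeats – no replicates · Detection – TR-FRET with Eu-cAMP and labeled anti-cAMP, 671 nm · Times – compound 30 min, challenge 1 h, detection 1 h · Compound – single nominal compound dose of 6.5 µM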
NALP3 yeast inh: NALP3 inflammasome inhibitors in reconstituted yeast, primary screen, luminescence, uHTS. Yeast reconstituted NLRP3/ASC/caspase-1, beta-gal luminescence, 24 h. inhibition, % at 10 µM. AID 2825, 2010. 0.39% of 330,000 active;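 active = inhibition of 50% or more; inactive = inhibition below 50%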;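 note: plate controls were induced DMSO wells for no effect and uninduced yeast grown without galactose for full effect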
TbMetRS confirm: T. brucei MetRS inhibitors, confirmation, biochemical, luminescence. shares compounds with TbMetRS inhib. T. brucei MetRS enzyme, luminescence (ATP depletion). inhibition, % at 11.9 µM. 93% of 1,400 active. AID 624412, 2012; in the data active = inhibition above about 7%
Jurkat tox: Jurkat T cell cytotoxicity, cytotoxicity control for T. brucei MetRS inhibitor project, luminescence, high throughput; shares compounds with TbMetRS inhib; Jurkat cells viability, ATP luminescence; inhibition, % at 8.3 µM; 12% of 1,400 active; in the data active = inhibition above about 15%;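 note: 0% = vehicle and 100% = reference inhibitor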
TbMetRS FP orth: T. brucei MetRS inhibitors, orthogonal assay for T. brucei MetRS inhibitor project, biochemical, fluorescence polarization. 44% of 1,400 active. inhibition, % at 11.9 µM. AID 651607, 2012. purified T. brucei MetRS. shares compounds with TbMetRS inhib; in the data active = inhibition above about 17%;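 note: 0% = vehicle wells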
Numbers without * were called inactive; ? = inconclusive; · = no result shown.

SMILES	TbMetRS inhib	A1 inh	MC4R ag barr	NALP1 inh	MC4R antagonist	NALP3 yeast inh	TbMetRS confirm	Jurkat tox	TbMetRS FP orth
COc1ccc(OC)c(C2C(C#N)=C(N)Oc3cc(C)n(Cc4ccccn4)c(=O)c32)c1 (stereo not drawn)	89.0*	0.5	-3.2	9.5	1.8	5.5	14.8*	-8.1	9.7
CC12CCC3C(CCC4CC(O)CCC43C)C1CC(=O)C2 (stereo not drawn)	-1.0	·	0.8	·	4.2	·	·	·	·
O=C1CC(N(CCc2ccccc2)C(=S)Nc2ccccc2)C(=O)N1c1ccc(Br)cc1 (stereo not drawn)	96.6*	-1.1	-0.2	35.0	19.2	13.3	98.8*	14.7	129.7*
O=C(CCCSc1nc2ccccc2[nH]1)NCc1ccc(Cl)cc1	43.0*	-0.3	-1.0	19.7	2.4	13.6	68.3*	-4.6	30.2*
Nc1cc(=O)[nH]c(SCc2ccccc2)n1	0.4	·	-1.0	·	2.5	·	·	·	·
CC(=O)Cc1nsc(Nc2ccc(Cl)cc2)n1	10.0*	-0.2	0.5	-4.6	6.4	15.8	4.5	2.0	5.4
COc1cc(C(=O)NC2CC(C)(C)CC(C)(C)C2)ccc1OC1CCN(C(C)=O)CC1	-0.8	0.1	-1.1	-12.6	3.8	15.4	·	·	·
O=C(c1ccc2ccccc2c1)c1cccc(F)c1C(=O)O	-0.2	·	0.0	·	9.4	·	·	·	·
Cc1cc(=O)nc2c3ccccc3n(CC(=O)NCCC3=CCCCC3)n12	-0.1	-0.1	-3.2	18.7	16.8	4.8	·	·	·
Cc1noc(C)c1S(=O)(=O)N(C)C[C@H]1OCCCC[C@H](C)Oc2ccc(NC(=O)CCCN(C)C)cc2C(=O)N([C@H](C)CO)C[C@@H]1C	-0.7	·	-0.8	·	-3.0	·	·	·	·
COc1cc(OC)c(OC)cc1/C=N/Nc1nc2ccccc2[nH]1	8.7*	0.4	-2.4	-3.0	-7.1	11.6	18.0*	6.0	31.1*
O=C(Nc1ccc(C(=O)O)cc1)/C(=C\c1ccco1)NC(=O)c1ccco1	0.3	-0.2	-1.1	-4.7	-5.8	25.5	·	·	·
COc1ccc(NC(=O)N2CCCCCC2)cc1OC	-0.1	0.7	-1.9	19.4	-3.7	14.6	·	·	·
CC1CCN(C(=O)COC(=O)CCC(=O)c2ccc(Cl)cc2)CC1	-0.5	-0.9	-1.8	·	2.4	18.0	·	·	·
O=C(C(=O)N1CCN(c2ccccc2F)CC1)c1c[nH]c2ccccc12	7.3*	0.7	-1.7	1.1	-2.7	-0.9	10.8*	6.4	2.9
O=C(Cc1cccc(NC(=O)C2CCN(C(=O)CCc3ccccc3)CC2)c1)Nc1cccc(C(=O)N2CCCC2)c1	-0.1	-0.1	-0.4	·	0.3	7.4	·	·	·
CC1CCCCN1S(=O)(=O)c1cccc2nonc12 (stereo not drawn)	-0.3	-0.8	-2.4	-1.0	5.4	16.0	·	·	·
CCCCc1cc(=O)oc2cc(OCC(=O)NC(Cc3c[nH]c4ccc(O)cc34)C(=O)O)ccc12 (stereo not drawn)	1.6	0.3	-0.7	7.6	9.3	-0.8	·	·	·
O=C(NC(c1ccc(F)cc1)c1ccc2ccccc2n1)C1CCN(CCOc2ccc(F)cc2)CC1 (stereo not drawn)	-0.2	·	1.0	·	9.9	·	·	·	·
O=C(Nc1nc2ccc(Cl)cc2s1)c1ccco1	-1.1	-7.8	-0.5	-7.3	-2.2	20.1	·	·	·
CCOC(=O)CNC(=O)N1CCC(CCC(=O)N(C)Cc2ccccc2)CC1	5.7*	0.6	0.2	18.4	4.2	18.9	2.9	-6.6	-2.9
CCC1S/C(=C(\C#N)C(=O)NCc2ccco2)N(c2ccc(F)cc2)C1=O (stereo not drawn)	-1.0	-0.1	-1.9	19.4	-0.6	4.9	·	·	·
Cc1noc(C)c1S(=O)(=O)N(C)C[C@H]1Oc2c(NC(=O)NC(C)C)cccc2C(=O)N([C@H](C)CO)C[C@@H]1C	-0.3	0.7	-0.4	·	12.5	5.8	·	·	·
CCc1cc(=O)oc2cc(C)cc(OC(C)C(=O)NC(Cc3c[nH]c4ccc(O)cc34)C(=O)O)c12 (stereo not drawn)	5.8*	0.3	0.6	4.4	8.1	9.5	13.4*	-5.8	5.3
Nc1ccc(C(=O)OCc2nc3c(ccc4ccccc43)[nH]2)cc1	7.1*	-0.3	-2.2	4.6	10.8	15.9	10.5*	20.4*	10.5
SMILES	TbMetRS inhib	A1 inh	MC4R ag barr	NALP1 inh	MC4R antagonist	NALP3 yeast inh	TbMetRS confirm	Jurkat tox	TbMetRS FP orth
Nc1ccc2c(Cl)cc(Cl)cc2c1	0.1	·	0.8	·	-7.6	·	·	·	·
Cc1ccc(N2C(=O)CC(N(CCc3ccccc3)C(=S)Nc3ccc(N(C)C)cc3)C2=O)cc1 (stereo not drawn)	73.9*	0.0	7.6	9.2	20.4	5.2	45.8*	10.3	28.5*
CC(=O)c1ccc(N2CCN(C(=O)CCCn3c(=O)[nH]c4ccsc4c3=O)CC2)cc1	7.3*	1.1	-0.6	19.1	3.5	5.5	17.1*	0.0	6.5
O=C(C(=O)N1CCN(Cc2ccccc2)CC1)c1c[nH]c2ccccc12	11.9*	1.3	-0.5	·	13.7	9.2	21.2*	-5.5	3.8
COc1ccc(C(=O)OCC(=O)NC(C)CCc2ccccc2)cc1 (stereo not drawn)	-0.7	0.2	0.5	22.1	7.1	13.5	·	·	·
CSc1ncccc1C(=O)OCC(=O)Nc1nc(C)c(Cl)cc1Cl	-0.4	-0.2	1.1	·	-0.4	12.3	·	·	·
COc1cc(C2C(C#N)=C(N)Oc3cc(C)n(CCc4ccccc4)c(=O)c32)cc2c1OCO2 (stereo not drawn)	85.3*	0.7	2.6	5.4	11.1	-1.8	11.1*	-0.5	6.3
Cc1nc2nc(SCc3nc4ccccc4[nH]3)[nH]c2cc1Br	13.0*	0.4	-2.4	·	-2.0	9.9	17.8*	-0.2	11.6
COc1ccc(CN=C2Nc3ccccc3CS2)cc1	7.7*	-7.7	-0.5	14.9	-4.7	31.9	24.7*	4.1	2.7
O=C(Nc1ccc(C(=O)O)cc1)/C(=C\C=C\c1ccccc1)NC(=O)c1ccc(Br)cc1	21.3*	-0.3	-3.0	-17.5	-11.5	25.9	39.6*	1.2	38.8*
O=C(CSc1nnc(-c2ccccc2)c(-c2ccccc2)n1)NCc1ccco1	-0.7	-0.3	-0.2	-0.9	-0.2	-0.7	·	·	·
CC(CN1CCC(n2nccc2NC(=O)CCCc2ccccc2)CC1)c1ccccc1 (stereo not drawn)	-0.6	-0.8	-3.8	1.9	0.8	4.1	·	·	·
O=C(CSc1nnc2c(n1)[nH]c1ccccc12)NCc1ccco1	8.3*	-0.2	-2.7	9.8	0.9	27.9	13.7*	8.8	7.2

Screening data: PubChem, several laboratories
